Assay results as given in ChEMBL document CHEMBL1156459, “Discovery of a small molecule antagonist of the parathyroid hormone receptor by using an N-terminal parathyroid hormone peptide probe” (Proc Natl Acad Sci U S A, 2007).
Square brackets hold non-standard residues; d marks the D form. Peptide text beside a SMILES is read from it. Nle = CCCC[C@H](N)C(=O)O; Aib = CC(C)(N)C(=O)O

Assays:
[1] = target: T1, Parathyroid hormone/parathyroid hormone-related peptide receptor (Homo sapiens, UniProt Q03431); assay: Activity at human PTH/PTH-related peptide receptor expressed in HEK293 cells assessed as induction of intracellular calcium mobilization; type: functional, cell-based
T1 sequence (Q03431 whole entry): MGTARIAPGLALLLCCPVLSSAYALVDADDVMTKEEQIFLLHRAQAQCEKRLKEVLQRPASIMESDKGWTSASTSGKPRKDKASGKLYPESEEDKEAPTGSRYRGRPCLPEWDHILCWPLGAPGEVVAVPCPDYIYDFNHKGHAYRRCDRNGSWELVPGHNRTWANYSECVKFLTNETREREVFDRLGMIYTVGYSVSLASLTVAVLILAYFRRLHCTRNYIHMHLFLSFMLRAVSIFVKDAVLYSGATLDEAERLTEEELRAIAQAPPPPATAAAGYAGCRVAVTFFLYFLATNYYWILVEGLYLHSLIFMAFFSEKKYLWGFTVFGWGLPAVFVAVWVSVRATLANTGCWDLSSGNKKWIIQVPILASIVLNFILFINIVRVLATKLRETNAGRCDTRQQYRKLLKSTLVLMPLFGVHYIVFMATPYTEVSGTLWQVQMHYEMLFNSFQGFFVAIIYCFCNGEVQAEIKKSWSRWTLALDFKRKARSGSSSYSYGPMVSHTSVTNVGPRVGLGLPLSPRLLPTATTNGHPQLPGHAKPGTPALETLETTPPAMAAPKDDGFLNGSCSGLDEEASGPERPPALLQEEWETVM

[2] = Effect on Bmp3 gene expression in rat UMR106 cells after 8 hrs by microarray analysis relative to control; type: functional
In short: (§1)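 Rat UMR106 cells grown to confluency in DMEM/10% FBS, then moved to 0.1% FBS medium 24 h before treatment. Peptides (100 nM) were added to the medium for 2 or 8 h. Microarray profiling covered 8,799 reporters, with changes called at P < 0.01. Values are fold-change versus untreated control.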

[3] = Stability in rat whole blood assessed as half life; type: ADME, tissue-based
In short: (§2)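 Peptide incubated at 37°C in rat plasma or rat whole blood; half-life determined.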

[4] = Effect on c-fos gene expression in rat UMR106 cells after 2 hrs by microarray analysis relative to control; type: functional; in short: as §1
[5] = Effect on Crem gene expression in rat UMR106 cells after 2 hrs by real time PCR method relative to control; type: functional
In short: (§3)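 Confluent UMR106 cells were serum-starved (0.1% FBS, 24 h) and then given peptide in the medium for 2 h. Transcripts were quantified by TaqMan real-time RT-PCR, with relative expression levels set from a serial-dilution standard. Expression is reported as change versus untreated control.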

[6] = Effect on Bmp3 gene expression in rat UMR106 cells after 2 hrs by real time PCR method relative to control; type: functional; in short: as §3
[7] = Effect on IL18 gene expression in rat UMR106 cells after 8 hrs by microarray analysis relative to control; type: functional; in short: as §1
[8] = system: Rattus norvegicus; assay: Increase in cAMP level in ovariectomized rat plasma after 30 mins at 1 mg/kg, sc relative to control; type: functional; settings: route subcutaneous
[9] = target: T1, Parathyroid hormone/parathyroid hormone-related peptide receptor; assay: Displacement of [125I]DPC-AJ1951 from PTH/PTH-related peptide receptor expressed in HKRK-B28 cells; type: cell-based
In short: (§4)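 Whole HKRK-B28 cells plated at 30,000/well and incubated overnight at 37°C, 5% CO2. Incubated 3 h at room temperature, washed three times, bound radioactivity counted by scintillation.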

[10] = Stimulation of cell proliferation in neonatal CD1 mouse calivaria assessed as increase in [3H]thymidine incorporation; type: functional
[11] = Effect on c-fos gene expression in rat UMR106 cells after 2 hrs by real time PCR method relative to control; type: functional; in short: as §3
[12] = Effect on Ptpn16 gene expression in rat UMR106 cells after 2 hrs by microarray analysis relative to control; type: functional; in short: as §1
[13] = Effect on Crem gene expression in rat UMR106 cells after 2 hrs by microarray analysis relative to control; type: functional; in short: as §1
[14] = target: T1, Parathyroid hormone/parathyroid hormone-related peptide receptor; assay: Activity at human PTH/PTH-related peptide receptor expressed in HEK293 cells assessed as induction of luciferase activity by CRE-luciferase reporter assay; type: functional, cell-based
[15] = Stability in rat plasma assessed as half life; type: ADME, cell-free; in short: as §2
[16] = Effect on Pde4b gene expression in rat UMR106 cells after 2 hrs by microarray analysis relative to control; type: functional; in short: as §1
[17] = target: T1, Parathyroid hormone/parathyroid hormone-related peptide receptor; assay: Activity at human PTH/PTH-related peptide receptor expressed in SAOS2 cells assessed as cAMP formation; type: functional, cell-based, SAOS-2
In short: (§5)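 Nonconfluent cells grown at 37°C in DMEM with 10% FBS, refed 12–24 h before assay. Rinsed with warm PBS, detached with prewarmed EDTA (37°C, 5–10 min), spun at 300 × g for 5 min. Resuspended in HBSS/5 mM Hepes/0.1% BSA/0.5 mM IBMX, pH 7.4. cAMP read by AlphaScreen.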

[18] = Effect on Pde4b gene expression in rat UMR106 cells after 8 hrs by microarray analysis relative to control; type: functional; in short: as §1
[19] = Effect on Pthr1 gene expression in rat UMR106 cells after 2 hrs by microarray analysis relative to control; type: functional; in short: as §1
[20] = Decrease in collagen synthesis in neonatal CD1 mouse calivaria bone assessed as [3H]proline incorporation; type: functional
[21] = Effect on Pthr1 gene expression in rat UMR106 cells after 8 hrs by microarray analysis relative to control; type: functional; in short: as §1
[22] = Stimulation of osteoclast-mediated bone resorption in fetal Sprague-Dawley rat radii/ulnae assessed as [45Ca]release measured on day 5; type: functional; settings: 120 h
In short: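 Fetal rat radii/ulnae prelabelled with 45Ca in utero, dissected and cultured. 45Ca released into the culture medium measured as the osteoclast-mediated resorption read-out.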

[23] = Effect on Pthr1 gene expression in rat UMR106 cells after 2 hrs by real time PCR method relative to control; type: functional; in short: as §3
[24] = Effect on c-fos gene expression in rat UMR106 cells after 8 hrs by microarray analysis relative to control; type: functional; in short: as §1
[25] = target: T1, Parathyroid hormone/parathyroid hormone-related peptide receptor; assay: Displacement of [125I]DPC-AJ1951 from PTH/PTH-related peptide receptor expressed in HKRK-B28 cells in presence of SW106; type: cell-based; in short: as §4
[26] = Effect on Ptpn16 gene expression in rat UMR106 cells after 2 hrs by real time PCR method relative to control; type: functional; in short: as §3
[27] = Increase in trabecular bone mineral density in ovariectomized rat at 0.2 mg/kg, sc; type: functional, Trabecula; settings: route subcutaneous
[28] = Effect on Ptpn16 gene expression in rat UMR106 cells after 8 hrs by microarray analysis relative to control; type: functional; in short: as §1
[29] = Effect on Pde4b gene expression in rat UMR106 cells after 2 hrs by real time PCR method relative to control; type: functional; in short: as §3
[30] = target: T1, Parathyroid hormone/parathyroid hormone-related peptide receptor; assay: Binding affinity to PTH/PTH-related peptide receptor expressed in HKRK-B28 cells; type: cell-based; in short: as §4
[31] = target: T2, Parathyroid hormone/parathyroid hormone-related peptide receptor (Rattus norvegicus, UniProt P25961); assay: Activity at rat PTH/PTH-related peptide receptor expressed in rat UMR106 cells assessed as cAMP formation; type: functional, cell-based; in short: as §5
T2 sequence (P25961 whole entry): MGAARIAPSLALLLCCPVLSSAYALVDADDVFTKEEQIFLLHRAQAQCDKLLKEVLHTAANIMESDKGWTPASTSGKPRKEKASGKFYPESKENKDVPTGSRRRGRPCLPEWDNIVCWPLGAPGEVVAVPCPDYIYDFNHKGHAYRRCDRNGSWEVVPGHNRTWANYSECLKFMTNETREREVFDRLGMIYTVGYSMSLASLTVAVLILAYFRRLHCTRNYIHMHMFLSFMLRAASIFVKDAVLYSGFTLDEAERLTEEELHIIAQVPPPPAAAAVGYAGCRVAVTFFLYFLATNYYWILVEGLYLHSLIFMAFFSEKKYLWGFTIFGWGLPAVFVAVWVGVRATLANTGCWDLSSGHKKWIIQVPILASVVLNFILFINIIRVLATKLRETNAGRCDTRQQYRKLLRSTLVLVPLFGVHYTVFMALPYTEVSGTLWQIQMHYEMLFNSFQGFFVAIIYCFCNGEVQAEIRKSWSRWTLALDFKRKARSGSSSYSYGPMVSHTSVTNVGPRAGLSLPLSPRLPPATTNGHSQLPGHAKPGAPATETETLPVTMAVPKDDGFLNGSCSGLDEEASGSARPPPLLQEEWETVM

[32] = Effect on IL18 gene expression in rat UMR106 cells after 2 hrs by real time PCR method relative to control; type: functional; in short: as §3

CCCC[C@H](NC(=O)[C@H](CC(C)C)NC(=O)[C@H](CCC(N)=O)NC(=O)[C@@H](NC(=O)[C@H](CCC(=O)O)NC(=O)C(C)(C)NC(=O)[C@@H](NC(=O)C(C)(C)N)C(C)C)[C@@H](C)CC)C(=O)N[C@@H](Cc1cnc[nH]1)C(=O)N[C@@H](CCC(N)=O)C(=O)N[C@@H](CCCNC(=N)N)C(=O)N[C@@H](C)C(=O)N[C@@H](CCCCN)C(=O)N[C@@H](Cc1ccc(O)cc1)C(N)=O (H-[Aib]V[Aib]EIQL[Nle]HQRAKY-NH2)
EC50 [1]: 26 nM
fold change (FC) [2]: 4
half-life [3]: 15 min
fold change (FC) [4]: 48
fold change (FC) [5]: 5
fold change (FC) [6]: 14
fold change (FC) [7]: 18
Activity [8]: 150%
IC50 [9]: 6.87 nM
EC50 [10]: 6 nM
fold change (FC) [11]: 66
fold change (FC) [12]: 9
fold change (FC) [13]: 13
EC50 [14]: 0.15 nM
half-life [15]: 20 min
fold change (FC) [16]: 11
EC50 [17]: 2.2 nM
fold change (FC) [18]: 9
fold change (FC) [19]: -2
EC50 [20]: 0.2 nM
fold change (FC) [21]: 3
EC50 [22]: 30 nM
fold change (FC) [23]: -2
fold change (FC) [24]: 11
IC50 [25]: 55.4 nM
fold change (FC) [26]: 15
Activity [27]: 21%
fold change (FC) [28]: 6
fold change (FC) [29]: 4
Kd [30]: 21.6 nM
EC50 [31]: 1.1 nM
fold change (FC) [32]: 6
